Activity calls are given as the source filed them.
What was measured:
[1] = molecular target: T1, Sodium-dependent dopamine transporter (Homo sapiens, UniProt Q01959); experiment: Enhancing of [3H]WIN35,428 binding to recombinant human DAT expressed in HEK293 cell membranes at 10 uM pre-incubated for 10 mins before radioligand addition and measured 90 mins after radioligand addition by micro beta scintillation counting analysis relative to control
[2] = molecular target: T1, Sodium-dependent dopamine transporter; experiment: Inhibition of [3H]WIN35,428 binding to recombinant human DAT expressed in HEK293 cell membranes at 10 uM pre-incubated for 10 mins before radioligand addition and measured 90 mins after radioligand addition by micro beta scintillation counting analysis relative to control
Adenosine receptor A3 [3] = molecular target: T2, Adenosine receptor A3 (Homo sapiens, UniProt P0DMS8); experiment: Displacement of [125I]N6-(4-amino-3-iodobenzyl)adenosine-5'-N-methyluronamide from human A3AR expressed in HEK293T cells pre-incubated for 10 mins before radioligand addition and measured 90 mins after radioligand addition by micro beta scintillation counting analysis relative to control; format: cell-based, HEK-293T
T2 sequence (P0DMS8 whole entry): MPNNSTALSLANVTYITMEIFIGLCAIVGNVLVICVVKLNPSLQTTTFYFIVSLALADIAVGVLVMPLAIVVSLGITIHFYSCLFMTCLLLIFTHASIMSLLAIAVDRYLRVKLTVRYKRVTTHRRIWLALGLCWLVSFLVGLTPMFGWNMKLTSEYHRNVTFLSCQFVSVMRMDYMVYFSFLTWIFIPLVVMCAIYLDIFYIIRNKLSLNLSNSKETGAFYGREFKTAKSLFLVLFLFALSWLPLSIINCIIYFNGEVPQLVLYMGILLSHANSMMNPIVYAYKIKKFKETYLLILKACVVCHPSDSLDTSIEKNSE

Adenosine receptor A3 [4] = molecular target: T3, Adenosine receptor A3 (Mus musculus, UniProt Q61618); experiment: Displacement of [125I]N6-(4-amino-3-iodobenzyl)adenosine-5'-N-methyluronamide from mouse A3AR expressed in HEK293T cells pre-incubated for 10 mins before radioligand addition and measured 90 mins after radioligand addition by micro beta scintillation counting analysis relative to control; format: cell-based
T3 sequence (Q61618 whole entry): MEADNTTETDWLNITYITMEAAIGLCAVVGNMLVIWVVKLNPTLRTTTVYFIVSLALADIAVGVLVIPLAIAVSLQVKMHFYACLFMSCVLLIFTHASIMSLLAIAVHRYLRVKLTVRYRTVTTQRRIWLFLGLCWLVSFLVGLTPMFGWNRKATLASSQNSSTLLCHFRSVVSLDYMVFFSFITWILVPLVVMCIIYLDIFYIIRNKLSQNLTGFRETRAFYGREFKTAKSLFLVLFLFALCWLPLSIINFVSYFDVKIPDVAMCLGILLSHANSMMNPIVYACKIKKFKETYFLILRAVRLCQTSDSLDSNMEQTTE

[5] = molecular target: Sodium-dependent noradrenaline transporter (Homo sapiens, UniProt P23975); experiment: Inhibition of [3H]nisoxetine binding to recombinant human NET expressed in HEK293 cell membranes preincubated for 10 mins followed by radioligand addition measured after 90 mins by micro beta scintillation counting analysis
Sodium-dependent noradrenaline transporter, sequence (P23975 whole entry): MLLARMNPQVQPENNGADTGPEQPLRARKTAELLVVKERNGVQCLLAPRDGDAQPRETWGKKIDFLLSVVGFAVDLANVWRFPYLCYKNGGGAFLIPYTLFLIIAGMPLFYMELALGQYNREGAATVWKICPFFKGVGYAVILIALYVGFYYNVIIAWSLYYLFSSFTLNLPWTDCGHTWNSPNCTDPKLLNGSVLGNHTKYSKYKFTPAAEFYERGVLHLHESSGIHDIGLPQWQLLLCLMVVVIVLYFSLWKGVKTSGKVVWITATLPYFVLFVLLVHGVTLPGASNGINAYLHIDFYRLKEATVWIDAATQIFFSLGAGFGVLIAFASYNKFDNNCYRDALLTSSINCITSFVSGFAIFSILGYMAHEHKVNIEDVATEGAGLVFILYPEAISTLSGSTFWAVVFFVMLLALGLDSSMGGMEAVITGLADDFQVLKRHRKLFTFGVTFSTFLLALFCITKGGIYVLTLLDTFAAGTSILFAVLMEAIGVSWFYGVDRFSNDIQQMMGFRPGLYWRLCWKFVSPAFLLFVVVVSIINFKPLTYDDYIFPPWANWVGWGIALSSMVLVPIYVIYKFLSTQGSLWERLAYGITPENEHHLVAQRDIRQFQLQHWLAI

Mus musculus = experiment: Antiallodynic activity in mouse chronic constriction injury model of neuropathic pain assessed as time duration of action for increasing in paw withdrawal threshold at 3 umol/kg, po administered on day 7 post injury; format: functional
[6] = molecular target: Alpha-2A adrenergic receptor (Homo sapiens, UniProt P08913); experiment: Displacement of [3H]Rauwolscine from human adrenergic alpha2A receptor
Alpha-2A adrenergic receptor, sequence (P08913 whole entry): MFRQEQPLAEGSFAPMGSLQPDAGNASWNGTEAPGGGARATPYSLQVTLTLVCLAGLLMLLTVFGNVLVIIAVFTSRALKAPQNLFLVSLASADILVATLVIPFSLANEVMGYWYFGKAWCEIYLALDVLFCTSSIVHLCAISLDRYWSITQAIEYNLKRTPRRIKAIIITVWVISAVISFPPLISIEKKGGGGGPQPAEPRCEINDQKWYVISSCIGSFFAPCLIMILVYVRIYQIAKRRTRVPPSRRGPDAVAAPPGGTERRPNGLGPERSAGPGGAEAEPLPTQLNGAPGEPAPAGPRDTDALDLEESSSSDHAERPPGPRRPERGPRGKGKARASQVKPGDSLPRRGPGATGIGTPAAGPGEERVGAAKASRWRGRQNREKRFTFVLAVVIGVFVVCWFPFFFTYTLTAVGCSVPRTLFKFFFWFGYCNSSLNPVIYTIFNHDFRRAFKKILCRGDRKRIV

[7] = molecular target: Alpha-2B adrenergic receptor (Homo sapiens, UniProt P18089); experiment: Displacement of [3H]Rauwolscine from human adrenergic alpha2B receptor
Alpha-2B adrenergic receptor, sequence (P18089 whole entry): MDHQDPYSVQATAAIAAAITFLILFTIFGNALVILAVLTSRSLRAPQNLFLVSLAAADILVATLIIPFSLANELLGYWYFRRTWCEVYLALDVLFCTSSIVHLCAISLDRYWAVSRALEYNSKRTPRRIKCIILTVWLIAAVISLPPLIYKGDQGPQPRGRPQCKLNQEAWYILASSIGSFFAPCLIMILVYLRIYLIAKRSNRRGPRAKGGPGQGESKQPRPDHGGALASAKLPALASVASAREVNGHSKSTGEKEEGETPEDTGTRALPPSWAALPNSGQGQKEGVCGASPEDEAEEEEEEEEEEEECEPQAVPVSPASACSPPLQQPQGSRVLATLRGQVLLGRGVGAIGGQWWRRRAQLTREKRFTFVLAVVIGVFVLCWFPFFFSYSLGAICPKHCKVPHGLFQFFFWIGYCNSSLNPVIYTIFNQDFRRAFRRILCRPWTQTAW

[8] = molecular target: T4, Alpha-1A adrenergic receptor (Homo sapiens, UniProt P35348); experiment: Displacement of [3H]Prazosin from human adrenergic alpha1A receptor
T4 sequence (P35348 whole entry): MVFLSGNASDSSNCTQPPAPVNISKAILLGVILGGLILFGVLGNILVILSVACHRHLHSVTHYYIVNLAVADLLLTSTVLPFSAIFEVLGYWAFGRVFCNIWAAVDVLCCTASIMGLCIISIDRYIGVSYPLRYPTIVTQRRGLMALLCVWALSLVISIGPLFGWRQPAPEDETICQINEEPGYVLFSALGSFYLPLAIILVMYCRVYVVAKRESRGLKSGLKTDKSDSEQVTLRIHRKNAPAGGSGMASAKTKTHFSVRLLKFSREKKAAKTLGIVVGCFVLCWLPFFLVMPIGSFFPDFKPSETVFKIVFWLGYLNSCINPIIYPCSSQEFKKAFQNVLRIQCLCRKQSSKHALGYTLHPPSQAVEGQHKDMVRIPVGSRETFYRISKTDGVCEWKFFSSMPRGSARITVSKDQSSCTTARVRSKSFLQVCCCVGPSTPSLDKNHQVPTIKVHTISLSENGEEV

[9] = molecular target: T5, Alpha-1B adrenergic receptor (Homo sapiens, UniProt P35368); experiment: Displacement of [3H]Prazosin from human adrenergic alpha1B receptor
T5 sequence (P35368 whole entry): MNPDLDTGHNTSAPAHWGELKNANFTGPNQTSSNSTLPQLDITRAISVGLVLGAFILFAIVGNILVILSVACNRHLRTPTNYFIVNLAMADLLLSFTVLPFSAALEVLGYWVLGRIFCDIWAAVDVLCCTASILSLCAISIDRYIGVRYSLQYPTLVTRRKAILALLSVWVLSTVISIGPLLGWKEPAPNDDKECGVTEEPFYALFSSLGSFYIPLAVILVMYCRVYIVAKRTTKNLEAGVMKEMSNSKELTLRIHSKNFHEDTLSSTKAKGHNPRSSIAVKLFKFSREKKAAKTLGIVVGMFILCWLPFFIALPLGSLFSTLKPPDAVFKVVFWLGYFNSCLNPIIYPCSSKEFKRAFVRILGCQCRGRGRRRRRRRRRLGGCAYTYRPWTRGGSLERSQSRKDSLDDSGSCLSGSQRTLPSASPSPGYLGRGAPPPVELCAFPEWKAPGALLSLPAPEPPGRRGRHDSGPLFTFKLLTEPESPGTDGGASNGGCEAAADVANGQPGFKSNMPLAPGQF

[10] = molecular target: T6, Alpha-1D adrenergic receptor (Homo sapiens, UniProt P25100); experiment: Displacement of [3H]Prazosin from human adrenergic alpha1D receptor
T6 sequence (P25100 whole entry): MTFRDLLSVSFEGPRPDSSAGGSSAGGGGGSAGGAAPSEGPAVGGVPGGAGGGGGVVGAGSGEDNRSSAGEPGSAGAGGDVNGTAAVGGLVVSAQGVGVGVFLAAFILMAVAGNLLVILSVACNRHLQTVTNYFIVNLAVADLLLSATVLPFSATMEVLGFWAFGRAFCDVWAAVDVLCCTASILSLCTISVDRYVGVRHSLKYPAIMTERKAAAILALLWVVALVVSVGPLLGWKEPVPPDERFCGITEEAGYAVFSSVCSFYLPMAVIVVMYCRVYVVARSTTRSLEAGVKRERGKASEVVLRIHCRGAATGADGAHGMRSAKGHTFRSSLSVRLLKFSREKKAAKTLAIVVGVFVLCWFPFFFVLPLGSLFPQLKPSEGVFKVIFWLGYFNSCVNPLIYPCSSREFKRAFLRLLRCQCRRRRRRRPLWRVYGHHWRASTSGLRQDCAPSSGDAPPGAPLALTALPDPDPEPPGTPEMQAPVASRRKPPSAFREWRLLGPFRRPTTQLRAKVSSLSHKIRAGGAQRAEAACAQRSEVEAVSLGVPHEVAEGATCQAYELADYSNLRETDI

[11] = molecular target: T7, Alpha-2C adrenergic receptor (Homo sapiens, UniProt P18825); experiment: Displacement of [3H]Rauwolscine from human adrenergic alpha2C receptor
T7 sequence (P18825 whole entry): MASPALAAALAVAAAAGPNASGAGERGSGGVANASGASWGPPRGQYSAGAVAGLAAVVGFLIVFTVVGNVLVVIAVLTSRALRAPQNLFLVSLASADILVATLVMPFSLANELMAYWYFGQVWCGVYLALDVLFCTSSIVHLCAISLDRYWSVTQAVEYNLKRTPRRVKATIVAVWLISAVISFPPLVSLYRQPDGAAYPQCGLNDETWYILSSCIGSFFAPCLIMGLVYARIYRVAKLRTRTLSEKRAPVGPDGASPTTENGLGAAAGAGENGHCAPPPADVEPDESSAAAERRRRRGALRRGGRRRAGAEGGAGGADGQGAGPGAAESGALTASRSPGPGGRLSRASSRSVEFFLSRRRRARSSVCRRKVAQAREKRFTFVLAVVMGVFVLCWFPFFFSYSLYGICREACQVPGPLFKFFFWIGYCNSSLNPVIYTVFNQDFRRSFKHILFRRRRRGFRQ

[12] = molecular target: T1, Sodium-dependent dopamine transporter; experiment: Enhancing of [3H]WIN35,428 binding to recombinant human DAT expressed in HEK293 cell membranes pre-incubated for 10 mins before radioligand addition and measured 90 mins after radioligand addition by micro beta scintillation counting analysis relative to control
[13] = molecular target: T1, Sodium-dependent dopamine transporter; experiment: Enhancing of [125I]RTI-55 binding to recombinant human DAT expressed in HEK293 cell membranes preincubated for 10 mins followed by radioligand addition measured after 90 mins by micro beta scintillation counting analysis; conditions: hek293
In short: (§1)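 Membranes of HEK-293 cells stably expressing hDAT, hNET or hSERT. […] Compound preincubated 10 min at room temperature, then [125I]23 (40-80 pM final) or [3H]26 (1-3 nM for DAT and NET, 10-13 nM for SERT) added. Incubated 90 min at room temperature in the dark, then filtered. EC50 or Ki; mean ± SEM.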

[14] = molecular target: T1, Sodium-dependent dopamine transporter; experiment: Enhancing of [3H]mazindol binding to recombinant human DAT expressed in HEK293 cell membranes preincubated for 10 mins followed by radioligand addition measured after 90 mins by micro beta scintillation counting analysis; conditions: hek293; in short: as §1
[15] = molecular target: Sodium-dependent serotonin transporter (Homo sapiens, UniProt P31645); experiment: Enhancing of [125I]RTI-55 binding to recombinant human SERT expressed in HEK293 cell membranes preincubated for 10 mins followed by radioligand addition measured after 90 mins by micro beta scintillation counting analysis; conditions: hek293
Sodium-dependent serotonin transporter, sequence (P31645 whole entry): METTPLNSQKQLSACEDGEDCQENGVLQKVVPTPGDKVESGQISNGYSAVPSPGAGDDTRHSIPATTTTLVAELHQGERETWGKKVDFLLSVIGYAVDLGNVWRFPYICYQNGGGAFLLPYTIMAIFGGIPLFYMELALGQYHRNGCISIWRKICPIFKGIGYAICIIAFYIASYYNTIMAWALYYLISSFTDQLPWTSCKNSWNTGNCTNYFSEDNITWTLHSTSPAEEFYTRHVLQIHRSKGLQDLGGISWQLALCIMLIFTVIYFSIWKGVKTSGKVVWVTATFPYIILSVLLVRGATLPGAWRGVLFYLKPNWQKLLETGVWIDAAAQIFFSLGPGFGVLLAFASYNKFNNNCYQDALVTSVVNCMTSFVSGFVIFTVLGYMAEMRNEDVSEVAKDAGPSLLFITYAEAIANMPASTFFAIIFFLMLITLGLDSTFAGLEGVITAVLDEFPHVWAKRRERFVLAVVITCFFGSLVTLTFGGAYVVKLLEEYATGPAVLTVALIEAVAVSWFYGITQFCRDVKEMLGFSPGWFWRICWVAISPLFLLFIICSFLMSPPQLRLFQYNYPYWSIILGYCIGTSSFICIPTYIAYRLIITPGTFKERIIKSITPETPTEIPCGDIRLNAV

[16] = molecular target: T8, Sodium-dependent dopamine transporter (Mus musculus, UniProt Q61327); experiment: Inhibition of mouse DAT expressed in HEK293 cells assessed as reduction in [3H]-DA uptake; format: cell-based
T8 sequence (Q61327 whole entry): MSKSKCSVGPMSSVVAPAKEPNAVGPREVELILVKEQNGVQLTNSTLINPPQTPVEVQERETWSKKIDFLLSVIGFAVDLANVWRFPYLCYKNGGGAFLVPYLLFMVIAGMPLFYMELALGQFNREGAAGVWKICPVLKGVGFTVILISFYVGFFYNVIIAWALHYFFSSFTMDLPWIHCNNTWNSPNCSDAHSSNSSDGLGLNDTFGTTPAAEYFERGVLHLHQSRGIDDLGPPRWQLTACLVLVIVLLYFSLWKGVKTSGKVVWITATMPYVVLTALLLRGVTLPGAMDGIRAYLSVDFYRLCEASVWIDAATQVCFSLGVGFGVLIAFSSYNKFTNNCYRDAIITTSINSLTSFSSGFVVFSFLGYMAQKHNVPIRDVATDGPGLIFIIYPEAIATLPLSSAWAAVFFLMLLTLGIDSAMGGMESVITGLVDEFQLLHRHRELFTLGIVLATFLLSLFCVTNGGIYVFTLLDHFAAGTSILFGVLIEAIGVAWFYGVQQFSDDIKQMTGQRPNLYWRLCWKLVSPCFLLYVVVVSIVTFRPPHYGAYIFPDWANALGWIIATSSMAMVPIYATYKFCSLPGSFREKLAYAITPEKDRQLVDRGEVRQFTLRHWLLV

[17] = molecular target: T8, Sodium-dependent dopamine transporter; experiment: Inhibition of [125I]RTI-55 binding to mouse DAT expressed in HEK293 cells preincubated for 10 mins followed by radioligand addition measured after 90 mins by micro beta scintillation counting analysis; format: cell-based
[18] = molecular target: T9, Adenosine receptor A3 (Mus musculus) (UniProt Q61618); experiment: Displacement of [125I]N6-(4-amino-3-iodobenzyl)adenosine-5'-N-methyluronamide from mouse A3AR expressed in HEK293T cells at 10 uM pre-incubated for 10 mins before radioligand addition and measured 90 mins after radioligand addition by micro beta scintillation counting analysis relative to control; format: cell-based
T9 sequence (whole entry): T3 sequence (Q61618 whole entry)

[19] = molecular target: Sigma intracellular receptor 2 (Rattus norvegicus, UniProt Q5U3Y7); experiment: Displacement of [3H]DTG from rat sigma 2 receptor
Sigma intracellular receptor 2, sequence (Q5U3Y7 whole entry): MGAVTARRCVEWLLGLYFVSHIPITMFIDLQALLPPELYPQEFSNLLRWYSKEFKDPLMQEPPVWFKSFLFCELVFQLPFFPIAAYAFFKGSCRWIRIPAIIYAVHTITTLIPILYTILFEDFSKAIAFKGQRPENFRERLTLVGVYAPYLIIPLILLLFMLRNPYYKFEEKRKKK

T1 sequence (Q01959 whole entry): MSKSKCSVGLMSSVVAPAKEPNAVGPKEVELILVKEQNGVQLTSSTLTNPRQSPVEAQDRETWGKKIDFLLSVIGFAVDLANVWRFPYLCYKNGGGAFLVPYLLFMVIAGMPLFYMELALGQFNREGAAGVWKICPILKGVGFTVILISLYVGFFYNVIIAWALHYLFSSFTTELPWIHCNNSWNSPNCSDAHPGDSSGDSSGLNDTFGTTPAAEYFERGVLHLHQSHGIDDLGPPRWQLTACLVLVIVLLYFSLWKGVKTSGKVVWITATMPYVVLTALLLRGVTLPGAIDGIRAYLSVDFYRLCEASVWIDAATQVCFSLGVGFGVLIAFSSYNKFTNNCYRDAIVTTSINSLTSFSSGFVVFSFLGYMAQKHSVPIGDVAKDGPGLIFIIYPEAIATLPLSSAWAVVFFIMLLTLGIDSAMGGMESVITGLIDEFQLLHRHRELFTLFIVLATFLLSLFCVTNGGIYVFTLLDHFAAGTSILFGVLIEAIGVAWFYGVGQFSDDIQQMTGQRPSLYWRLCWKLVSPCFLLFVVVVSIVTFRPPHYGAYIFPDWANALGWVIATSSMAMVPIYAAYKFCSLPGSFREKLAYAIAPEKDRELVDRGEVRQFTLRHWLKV

SMILES | Activity [1] | inhibition [2] | Ki (Adenosine receptor A3 [3]) [µM] | Ki (Adenosine receptor A3 [4]) [µM] | Ki [5] [µM] | Time (Mus musculus) [h] | Ki [6] [µM] | Ki [7] [µM] | Ki [8] [µM] | Ki [9] [µM] | Ki [10] [µM] | Ki [11] [µM] | EC50 [12] [µM] | EC50 [13] | EC50 [14] | EC50 [15] | IC50 [16] [µM] | Ki [17] [µM] | inhibition [18] [%] | Ki [19] [µM]
CCCNc1nc(C#Cc2ccc(Cl)s2)nc2c1ncn2[C@@H]1O[C@H](C(=O)NC)[C@@H](O)[C@H]1O | 84% | inactive | 0.00625 | 0.597 | 3.1 | >6 | 5 to 10 | 5 to 10 | > 10 | > 10 | > 10 | > 10 | > 1 |  |  |  |  |  |  | 
COC(=O)[C@H]1[C@@H](OC(=O)c2ccccc2)C[C@@H]2CC[C@H]1N2C [COCAINE] |  |  |  |  |  |  |  |  |  |  |  |  |  | Not Active | Not Active | Not Active | 0.2 | 0.85 |  | 
CNc1nc(C#Cc2ccc(Cl)s2)nc2c1ncn2[C@H]1[C@H](O)[C@H](O)[C@]2(C(=O)OCCc3ccccc3)C[C@H]12 | inactive |  | 0.262 |  |  |  |  |  |  |  |  |  |  |  |  |  |  |  | 3 | 5.9

— ChEMBL document CHEMBL4007505 (J Med Chem, 2017)
